Rows were chosen to be rich in hits. Some 1.2% of all compounds tested hit in one or more screens of this group.
DDE Tn7 FP inh: disrupts Tn7 cyclic peptide binding to fibrin D-Dimer-E complex | FP displacement of FITC-Tn7 peptide from fibrin DD(E); 0% = median of compound wells per plate | inhibition, % at 8.3 µM | 370,000 tested, 0.13% active | AID 720508;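 active = inhibition above the mean of compounds falling within the control limits plus 3 SD of them, cut at about 14% in these data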
Target sequence (P02675 whole entry, looked up): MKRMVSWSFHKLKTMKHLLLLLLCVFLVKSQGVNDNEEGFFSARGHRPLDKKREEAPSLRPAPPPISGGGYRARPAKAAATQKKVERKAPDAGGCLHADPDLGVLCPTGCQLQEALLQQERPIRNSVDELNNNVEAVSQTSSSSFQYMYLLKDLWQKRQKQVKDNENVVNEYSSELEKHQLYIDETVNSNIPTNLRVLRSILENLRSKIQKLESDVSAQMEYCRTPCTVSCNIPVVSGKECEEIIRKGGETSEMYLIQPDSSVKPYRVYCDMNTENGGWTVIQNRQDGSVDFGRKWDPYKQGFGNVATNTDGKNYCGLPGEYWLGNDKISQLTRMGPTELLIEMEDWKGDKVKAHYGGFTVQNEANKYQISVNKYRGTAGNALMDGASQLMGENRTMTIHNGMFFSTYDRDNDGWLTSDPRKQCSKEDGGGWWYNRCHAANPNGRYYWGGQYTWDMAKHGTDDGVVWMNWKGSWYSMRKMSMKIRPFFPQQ
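system = human fibrin DD(E) protein | quantity = DD(E) 2 µM final | medium = Tris/NaCl/CaCl2 buffer, pH 7.8 | also added = labelled Tn7 tracer, 0.1 µM | compound dosing = single point at 8.3 µM | timing = compound with protein 10 min, then 3 h after probe, room temperature | signal = FP measurement | benchmarks = Aha-Tn7 high control | repeats = one replicate per compound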
Tn6 DDE FP: inhibitors of Tn6 peptide binding to human fibrin DD(E) | P02675 | Fibrin DD(E) TRITC-Tn6 fluorescence polarization displacement | inhibition, % at 8.3 µM | 370,000 tested, 0.21% active | AID 720509;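 active = inhibition above a per-campaign cutoff: mean of compounds within control limits plus 3 SD, cut at about 15% in these data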
CRFR2-BP antag: CRF-BP/CRF-R2 complex antagonism; AID 588475; HEK293 CRF-R2/CRF-BP, CRF-induced calcium fluorescence; 350,000 tested, 0.59% active; inhibition, % at 11.8 µM;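 active = inhibition of the ligand-induced calcium signal above about 50% at the single tested concentration, limit read from the data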
CRFR2-BP ag: CRF-BP/CRF-R2 complex agonism. HEK293 CRF-R2/CRF-BP, calcium dye fluorescence (FLIPR); percent of saturating CRF peptide response. activation, % at 13.2 µM. 350,000 tested, 0.46% active;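 active = activation of at least 50%, plus an integration ratio under a set limit after plate pattern correction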
DDE Tn6 FP ctr: counter-screen hit for Tn6 peptide-fibrin DD(E) binding disruption; TRITC-Tn6 fluorescence polarization displacement; 0% = median of compound wells, not DMSO; 680 tested, 2% active; shares compounds with Tn6 DDE FP; AID 720621; inhibition, % at 8.3 µM;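 active = inhibition above the mean of test compounds lying between the control limits plus 3 SD of those, cut at about 14% in these data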
Tn6 DDE conf: confirmation of inhibitors of Tn6 binding to human fibrin DD(E); inhibition, % at 8.3 µM; FP displacement of TRITC-Tn6 peptide from DD(E); 0% = per-plate median of test wells; 680 tested, 10% active; AID 720631; shares compounds with Tn6 DDE FP;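 active = inhibition above the mean of compounds lying within the control limits plus 3 SD, cut at about 16% in these data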
A number is an active result; i = inactive; nt = not tested or not shown.

SMILES	DDE Tn7 FP inh	Tn6 DDE FP	CRFR2-BP antag	CRFR2-BP ag	DDE Tn6 FP ctr	Tn6 DDE conf
Oc1ccc(C[C@H]2CNC(=S)N2CC2CCCN2C[C@H](Cc2ccc(O)cc2)N2C[C@H](Cc3ccc(O)cc3)N(CC3CCCCCC3)C2=S)cc1 (stereo partly drawn)	i	31	i	i	i	i
Cc1ccc2[nH]c(=O)c(-c3noc(C(C)C)n3)cc2c1	i	17	i	i	i	i
COCCCNc1ncnc2c1sc1nc(-c3ccco3)c3c(c12)CC(C)(C)OC3	i	18	i	i	i	i
Oc1ccccc1C1CC(c2cccs2)=NC(c2cccc(Br)c2)N1 (stereo not drawn)	i	105	i	i	i	i
CCOc1ccc(S(=O)(=O)N(CC(=O)NCc2cccnc2)c2ccc(F)cc2)cc1	i	18	i	i	i	i
COc1ccccc1NS(=O)(=O)c1ccc(OC)c(OC)c1	i	i	i	i	nt	nt
CC1CCN(C(=O)COC(=O)Cc2c[nH]c3ccccc23)CC1	i	21	i	i	i	i
C=CCN1C(=O)C(Cc2ccc(OCC)cc2)S/C1=N\N=C\c1cccs1 (stereo not drawn)	i	i	i	i	nt	nt
CC(C)(C)c1ccc(C(=O)O[C@H]2[C@H](Cc3ccccc3)NS(=O)(=O)[C@H]3C[C@@H]4C=C[C@]23O4)cc1	i	i	i	i	nt	nt
CCC(C(=O)Nc1ccccc1N1CCCC1)c1cccc(OC)c1 (stereo not drawn)	i	i	nt	nt	nt	nt
COc1ccc(CNS(=O)(=O)c2cc3c(cc2Br)CC(C)N3C(C)=O)cc1 (stereo not drawn)	i	i	nt	nt	nt	nt
O=C(N[C@@H](Cc1ccccc1)C(=O)OCC(=O)N1CCOCC1)c1cccs1	i	18	i	i	i	i
O=C(COc1ccccc1Cl)NC(=S)Nc1ccccc1N1CCCC1	i	16	i	i	i	i
O=C(COC(=O)c1ccccc1NC(=O)c1ccccc1)c1cccc([N+](=O)[O-])c1	i	17	i	i	i	i
CC(=O)Nc1ccc(/C=N\NC(=O)CNS(=O)(=O)c2ccc([N+](=O)[O-])cc2)cc1	i	i	i	i	nt	nt
CCOC(=O)c1ccc(N=c2sc(C(=O)OC)cc(=O)n2Cc2ccco2)cc1	i	i	i	i	nt	nt
CCCS(=O)(=O)NC(=O)C1(C)CCN(C(=O)c2cccc(OC(F)(F)F)c2)C1 (stereo not drawn)	i	15	nt	nt	i	i
COc1cc(NC(=O)c2ccc(-c3cccnc3)c3ccoc23)cc(OC)c1OC	i	i	nt	nt	nt	nt
CC1CCC2(CCC(=O)N2CCCO)CC1 (stereo not drawn)	i	i	nt	nt	nt	nt
CC(=O)Nc1nnc(COc2ccc(Cl)cc2)s1	i	i	i	i	nt	nt
Cn1c(SCC(=O)Nc2ccc3c(c2)OCCO3)nnc1C(F)(F)F	i	i	i	i	nt	nt
CC(C)(C)c1ccc(NC(=O)CCNC(=O)c2ccco2)cc1	i	15	i	i	i	i
CC1=CC(=O)C=CC1=Nc1ccc(N(C)C)cc1	i	22	nt	nt	i	i
Cc1cccc(NC(=S)NCc2ccncc2)c1C	i	i	i	i	nt	nt
COC1=CC(=O)OC(c2ccc(C(F)(F)F)cc2)C1 (stereo not drawn)	i	16	nt	nt	i	i
SMILES	DDE Tn7 FP inh	Tn6 DDE FP	CRFR2-BP antag	CRFR2-BP ag	DDE Tn6 FP ctr	Tn6 DDE conf
COc1cc(NS(=O)(=O)c2ccc(NC(=S)NC(=O)/C=C/c3ccc(F)cc3)cc2)ncn1	i	19	i	i	i	i
O=C(OCc1cc([N+](=O)[O-])cc2c1OCOC2)c1ccccn1	i	18	i	i	i	i
CCCCCCCCCCCNC(=O)c1ccoc1C	i	17	i	i	i	i
CC(C)CCN(C)C1CCN(C(=O)Nc2ccc3c(c2)OCO3)CC1	i	i	nt	nt	nt	nt
CC(=O)NCc1ccc(S(=O)(=O)NC(C(=O)O)C(C)C)cc1 (stereo not drawn)	i	16	i	i	i	i
Cc1cc(O)ccc1N/C=C1\CCCC1=O	i	30	i	i	i	i
CCC(C)c1ccccc1NC(=O)CN1CCN(C/C=C/c2ccccc2)CC1 (stereo not drawn)	i	16	i	i	i	i
COc1ccc(S(=O)(=O)N[C@H](C(=O)O)C(C)C)cc1	i	i	i	i	nt	nt
O=C(Nc1nc2c(Br)cccc2s1)c1ccc2c(c1)OCCO2	i	38	nt	nt	i	i
C=CCN1[C@H](CC(C)C)COc2cc(N3CCCC3)ccc2S1(=O)=O	i	i	nt	nt	nt	nt
Cc1cc(C)n(CC(O)Cn2c(C)c(C)c3ccccc32)n1 (stereo not drawn)	i	19	i	i	i	i
COc1ccc(C(=O)N(C)Cc2ccc(C)o2)cc1OC1CCN(C(C)=O)CC1	i	16	i	i	i	i
CCOC(=O)N1C(=O)C[C@](Sc2ccc(OC)cc2)(C(=O)N2CCN(c3ncccn3)CC2)[C@H]1c1ccc(OC)cc1	i	i	nt	nt	nt	nt
CCCN1CCN(C(=O)Nc2ccc(OCC)cc2)CC1	i	15	i	i	i	i
Cc1ccc(CC(=O)Nc2ccc(F)c([N+](=O)[O-])c2)cc1C	i	i	i	i	nt	nt
CCCCc1cc(=O)oc2c(CN3CCN(C)CC3)c(O)ccc12	i	i	i	i	nt	nt
O=C1NC(=S)SC1=Cc1ccc2c(c1)OCO2	i	i	i	i	nt	nt
Cc1cc(NS(=O)(=O)c2ccc3c(c2)CCC(=O)N3)ccc1Cl	i	i	nt	nt	nt	nt
CCN1CCN(c2ccc(S(=O)(=O)N3CCCCC3)cc2NC(=O)/C=C/c2cccc(OC)c2OC)CC1	i	16	106	i	i	i
COc1ccc2ccccc2c1C=NNC(=O)c1cc(-c2ccc(C)c(C)c2)n[nH]1	i	26	nt	nt	i	16
CN(C)/C=C1\SC(=S)N(c2ccc(Br)cc2)C1=O	i	36	i	i	i	32
CCOc1ccc(NC(=O)C(CC)NC(=O)c2ccccc2CO)cc1 (stereo not drawn)	i	20	i	i	i	i
CC(C)C[C@H]1COc2ccc(Cl)cc2S(=O)(=O)N1Cc1cn(Cc2ccc(C(F)(F)F)cc2)nn1	i	i	nt	nt	nt	nt
CCCN(CCC)CCNC(=O)C1CCN(S(=O)(=O)c2cccc3nsnc23)CC1	i	i	i	i	nt	nt
Cc1ccccc1-n1c(C)nnc1SCC(=O)N(C)C1CCS(=O)(=O)C1 (stereo not drawn)	i	19	i	i	i	i
COc1cccc(NC(=O)c2ccccc2N2C(=O)C3C4C=CC(C4)C3C2=O)c1 (stereo not drawn)	i	16	i	i	i	i
NS(=O)(=O)c1ccc(N2CCN(C(=O)C3COc4ccccc4O3)CC2)nc1 (stereo not drawn)	i	18	i	i	i	i
Cc1ccc2c(c1)N(Cc1ccccn1)C(=O)C(C)O2 (stereo not drawn)	i	17	i	i	i	i
CCc1ccc(OCC(=O)c2c(O)c3ccccc3oc2=O)cc1	i	i	i	i	nt	nt

Screens from PubChem.
